These results are taken from ChEMBL document CHEMBL3352556, “Neural cell activation by phenolic compounds from the Siberian larch (Larix sibirica)” (J Nat Prod, 2014).

Data set [1] is described as follows: Cytotoxicity against C57BL/6J mouse primary cerebellar neurons assessed as reduction in cell viability at 1 uM after 24 hrs by microscopy.
Data set [2] is filed under the species Mus musculus. In words: Induction of neurite outgrowth in C57BL/6J mouse motoneurons at 1 to 200 nM after 24 hrs by microscopy. It counts as functional. The method in brief:
(§1)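 Motoneurons came from spinal cords of E14.5 mice, were seeded at 1.25 × 10^4 cells/well on poly-L-ornithine and cultured serum-free. Compound was added 1 h after seeding (0.1% DMSO final; DMSO control) and cells were fixed at 24 h. Neurite length was measured microscopically. Duplicates, ≥100 cells per treatment, 3 independent experiments, mean ± SEM.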

The species named for data set [3] is Mus musculus. In words: Induction of neurite outgrowth in C57BL/6J mouse motoneurons at 500 nM after 24 hrs by microscopy. It counts as functional. The method in brief: as §1
The nature of data set [4]: Induction of migration of C57BL/6J mouse cerebellar primary neuron at 100 nM after 48 hrs by microscopy relative to DMSO-treated control. It counts as functional.
Data set [5] can be described thus: Induction of migration of C57BL/6J mouse cerebellar primary neuron assessed as cell population migrating to 1- 150 um at 100 nM after 48 hrs by microscopy (reference value: 72 %). It counts as functional.
The nature of data set [6]: Induction of migration of C57BL/6J mouse cerebellar primary neuron assessed as cell population migrating to 151- 300 um at 100 nM after 48 hrs by microscopy (reference value: 25 %). It counts as functional.
Data set [7] can be described thus: Induction of migration of C57BL/6J mouse cerebellar primary neuron assessed as cell population migrating to >301 um at 100 nM after 48 hrs by microscopy (reference value: 3 %). It counts as functional.
Data set [8] has as its system Schwann. In words: Stimulation of process formation/elongation of C57BL/6J mouse Schwann cells after 24 hrs by microscopy. It counts as functional, cell-based. The method in brief:
(§2)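 Schwann cells from dorsal root ganglia of 6- to 8-day-old mice were seeded at 1.25 × 10^4 cells/well on PLL and cultured serum-free. Compound (0.1% DMSO final; DMSO control) was added 1 h after seeding and cells were fixed at 24 h. Process length was measured microscopically. Duplicates, ≥100 cells per treatment, 3 independent experiments, mean ± SEM.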

A short description of data set [9]: Stimulation of process formation/elongation of C57BL/6J mouse Schwann cells at 100 pM to 100 nM after 24 hrs by microscopy relative to DMSO-treated control. It counts as functional. The method in brief: as §2
The subject of data set [10] is Schwann. The experiment in a line: Stimulation of process formation/elongation of C57BL/6J mouse Schwann cells at 1 uM after 24 hrs by microscopy. It counts as functional, cell-based. The method in brief:
as §2

A short description of data set [11]: Cytotoxicity against C57BL/6J mouse Schwann cells at 1 uM after 24 hrs by microscopy. It counts as cell-based.
In data set [12] the test system is Astrocyte. The experiment in a line: Reduction in migration of C57BL/6J mouse brain astrocytes assessed as distance of migration at 100 nM after 8 to 48 hrs by scratch injury assay (reference value: 700 um). It counts as functional.
The species entered for data set [13] is Mus musculus. The experiment in a line: Induction of neurite outgrowth in C57BL/6J mouse primary cerebellar neurons after 24 hrs by microscopy. It counts as functional. The method in brief: (§3)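 Cerebellar granule neurons from 6- to 8-day-old mice were plated at 2.5 × 10^4 cells/well on PLL in defined serum-free medium. Compound (100 pM–1 μM; 0.1% DMSO final, DMSO control) was added 1 h post-seeding and cells were fixed at 24 h. Neurite length was measured by microscopy. Duplicates, ≥100 cells per treatment, 3 independent experiments, mean ± SEM.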

Data set [14] is described as follows: Induction of neurite outgrowth in C57BL/6J mouse primary cerebellar neurons at 100 nM after 24 hrs by microscopy relative to DMSO-treated control. It counts as functional. The gist of the method:
as §3

Data set [15] in a line: Induction of neurite outgrowth in C57BL/6J mouse dorsal root ganglion neurons at 100 nM after 24 hrs by microscopy relative to DMSO-treated control. It counts as functional, DRG neuron. The gist of the method:
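Dorsal root ganglion neurons from 6- to 8-day-old mice were seeded at 1.25 × 10^4 cells/well on PLL in serum-free culture. 100 nM compound (0.1% DMSO final) was added 1 h after seeding. Cells were fixed after 24 h and neurite length was measured by microscopy versus DMSO control. Duplicates, ≥100 cells per treatment, 3 independent experiments, mean ± SEM.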

The source made the active and inactive calls. No cut-off for these calls is given here.

Take `COc1cc(C[C@@H](CO)[C@H](CO)Cc2ccc(O)c(OC)c2)ccc1O` [(+)-SECOISOLARICIRESINOL]: the Activity entry is “Non-toxic” in data set [1]; 65% in data set [5]; 27% in [6]; 8% in data set [7]; “Dose-dependent effect” in data set [8]; “Non-toxic” in data set [11]. Moreover, the Activity was 500 µm in data set [12] and “Dose-dependent effect” in data set [13]. Further, the result in [2] was Active. Also, the outcome in [3] and in [10] was inactive. Besides, the “fold change (FC)” value is given as 1.2 in data set [4], 1.8 in data set [9] and 1.6 in data set [14].

`O=C1c2c(O)cc(O)cc2O[C@H](c2ccc(O)c(O)c2)[C@H]1O` [(+)-TAXIFOLIN]: the Activity result in data set [1] is “Non-toxic”; in [5], 59%; in data set [6], 29%; in [7] it was 12%; in [8], “Dose-dependent effect”; in data set [11], “Non-toxic”. Also, the values for the Activity in data set [12] and in data set [13] were 500 µm and “Dose-dependent effect”, respectively. Further, the outcome in data set [2] was Active. Besides, the outcome in [3] and in [10] was inactive. Besides, the fold change (FC) in data set [15] was found to be 1.7; in data set [4], 1.4; in data set [9], 1.9; in [14] it was 1.6.

As for `COc1cc([C@H]2c3cc(O)c(OC)cc3C[C@@H](CO)[C@@H]2CO)ccc1O` [ISOLARICIRESINOL], the Activity result was “Non-toxic” in data set [1]; 68% in data set [5]; 24% in data set [6]; 8% in data set [7]; “Dose-dependent effect” in [8]; “Non-toxic” in data set [11]. In addition, the Activity in data set [12] was 500 µm; in data set [13], “Dose-dependent effect”. In data set [2], the result was Active. Also, the outcome in data set [3] and in data set [10] was inactive. Further, the figures for the “fold change (FC)” value in data set [4], in data set [9] and in data set [14] were 1.2, 1.8 and 1.6, respectively.
